Legend:
[1] = molecular target: Protein kinase C gamma type (Homo sapiens, UniProt P05129); assay: Inhibition of Protein kinase C gamma (PKC-gamma)
In short: (§1)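 Recombinant human PKCα, PKCγ or PKCβII (5–10 mU) phosphorylating histone H1 (0.1 mg/mL) with 33P-ATP, total ATP 10 µM. Buffer 50 mM Hepes pH 7.4 with Triton X-100, CaCl2, Mg acetate, phosphatidylserine and diacylglycerol. Run 40 min at room temperature, stopped with phosphoric acid, then P30 filter counting. IC50 from 6–10 concentrations; ≥3 experiments in duplicate; ± SEM.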

[2] = Inhibition of Casein Kinase I; design: species or system Rattus norvegicus
In short: (§2)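 Reaction started with 30–150 ng kinase, run 1 h at 30 °C. Peptides captured on streptavidin plates and counted. IC50 from 6–10 concentrations; ≥3 experiments in duplicate; ± SEM.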

CaM kinase II = CaM kinase II (Homo sapiens, UniProt Q13557+Q13555+Q13554+Q9UQM7); assay: Inhibition of Calcium/calmodulin-dependent protein kinase II; assay type: protein assay, Rattus norvegicus
[3] = molecular target: Cyclin-dependent kinase 1 (Homo sapiens, UniProt P06493); assay: Inhibition of Cyclin-dependent kinase 1; in short: as §2
Chain of Cyclin-dependent kinase 1 (P06493 whole entry): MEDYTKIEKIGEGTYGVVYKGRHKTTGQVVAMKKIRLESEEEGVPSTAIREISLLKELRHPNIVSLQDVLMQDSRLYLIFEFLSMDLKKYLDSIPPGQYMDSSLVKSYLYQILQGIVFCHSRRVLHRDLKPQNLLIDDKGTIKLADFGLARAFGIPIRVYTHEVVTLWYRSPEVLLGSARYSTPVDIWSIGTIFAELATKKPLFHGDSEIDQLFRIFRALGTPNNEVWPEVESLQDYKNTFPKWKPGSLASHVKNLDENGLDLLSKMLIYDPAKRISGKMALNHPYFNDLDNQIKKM

[4] = molecular target: Cyclin-dependent kinase 2 (Homo sapiens, UniProt P24941); assay: Inhibition of Cyclin-dependent kinase 2 (CDK2); in short: as §2
[5] = molecular target: Protein kinase C alpha type (Homo sapiens, UniProt P17252); assay: Inhibition of Protein kinase C alpha
In short: as §1, with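 “counting.” for “counting. IC50 from 6–10 concentrations; ≥3 experiments in duplicate; ± SEM.”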

[6] = molecular target: Protein kinase C beta type (Homo sapiens, UniProt P05771); assay: Inhibition of Protein kinase C beta 2
Chain of Protein kinase C beta type (P05771 whole entry): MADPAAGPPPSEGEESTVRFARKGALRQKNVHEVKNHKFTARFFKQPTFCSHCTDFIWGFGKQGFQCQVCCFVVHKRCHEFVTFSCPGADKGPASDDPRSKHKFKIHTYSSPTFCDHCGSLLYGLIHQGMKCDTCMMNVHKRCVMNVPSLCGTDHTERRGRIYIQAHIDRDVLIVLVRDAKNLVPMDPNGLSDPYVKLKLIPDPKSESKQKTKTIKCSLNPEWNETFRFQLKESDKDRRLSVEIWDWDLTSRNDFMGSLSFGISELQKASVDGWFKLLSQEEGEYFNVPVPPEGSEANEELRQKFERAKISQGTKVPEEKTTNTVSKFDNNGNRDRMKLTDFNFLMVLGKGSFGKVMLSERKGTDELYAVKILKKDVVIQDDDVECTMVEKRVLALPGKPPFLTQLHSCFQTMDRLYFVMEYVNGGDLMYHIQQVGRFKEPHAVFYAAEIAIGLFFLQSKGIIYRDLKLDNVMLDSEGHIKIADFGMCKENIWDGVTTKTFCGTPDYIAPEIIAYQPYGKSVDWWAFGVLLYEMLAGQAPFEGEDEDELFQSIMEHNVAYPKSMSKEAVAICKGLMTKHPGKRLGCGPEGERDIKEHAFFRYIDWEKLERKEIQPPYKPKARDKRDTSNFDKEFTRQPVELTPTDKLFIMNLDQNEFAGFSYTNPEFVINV
In short: as §1, with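 “counting.” for “counting. IC50 from 6–10 concentrations; ≥3 experiments in duplicate; ± SEM.”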

[7] = Inhibitory activity against Protein kinase A was determined
[8] = molecular target: Protein kinase C theta type (Homo sapiens, UniProt Q04759); assay: Inhibition of Protein kinase C theta
Chain of Protein kinase C theta type (Q04759 whole entry): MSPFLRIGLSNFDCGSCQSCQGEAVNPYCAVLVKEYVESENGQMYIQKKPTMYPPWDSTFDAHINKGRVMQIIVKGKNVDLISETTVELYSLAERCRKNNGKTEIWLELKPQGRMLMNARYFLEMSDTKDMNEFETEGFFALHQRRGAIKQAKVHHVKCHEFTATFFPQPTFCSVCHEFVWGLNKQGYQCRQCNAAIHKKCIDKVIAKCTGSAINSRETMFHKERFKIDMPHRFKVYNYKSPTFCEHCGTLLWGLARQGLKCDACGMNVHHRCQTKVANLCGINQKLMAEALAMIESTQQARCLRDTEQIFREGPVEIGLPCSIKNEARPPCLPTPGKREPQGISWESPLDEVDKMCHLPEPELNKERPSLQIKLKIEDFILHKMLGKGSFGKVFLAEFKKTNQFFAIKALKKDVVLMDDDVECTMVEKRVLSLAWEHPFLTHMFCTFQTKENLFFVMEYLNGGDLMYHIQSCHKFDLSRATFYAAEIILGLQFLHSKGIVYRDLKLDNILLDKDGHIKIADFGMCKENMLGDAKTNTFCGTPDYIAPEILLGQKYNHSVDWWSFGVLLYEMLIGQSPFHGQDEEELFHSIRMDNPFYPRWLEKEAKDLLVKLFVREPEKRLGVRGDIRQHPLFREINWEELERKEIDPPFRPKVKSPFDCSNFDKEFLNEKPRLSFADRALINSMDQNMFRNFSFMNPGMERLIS
In short: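 Recombinant human PKCθ (5–10 mU) with histone H1 (0.1 mg/mL) and 33P-ATP, total ATP 10 µM, in 8 mM MOPS pH 7.0, 0.2 mM EDTA, 10 mM Mg acetate. Run 40 min at room temperature, stopped with phosphoric acid, then P30 filter counting. IC50 from 6–10 concentrations; ≥3 experiments in duplicate; ± SEM.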

[9] = Inhibition of Vascular endothelial growth factor receptor 2; design: species or system Homo sapiens; in short: as §2
[10] = molecular target: Glycogen synthase kinase-3 beta (Homo sapiens) (UniProt P49841); assay: Inhibition of Glycogen synthase kinase-3beta (GSK3-beta) at 1 uM; settings: Oryctolagus cuniculus
Chain of Glycogen synthase kinase-3 beta (Homo sapiens) (P49841 whole entry, looked up): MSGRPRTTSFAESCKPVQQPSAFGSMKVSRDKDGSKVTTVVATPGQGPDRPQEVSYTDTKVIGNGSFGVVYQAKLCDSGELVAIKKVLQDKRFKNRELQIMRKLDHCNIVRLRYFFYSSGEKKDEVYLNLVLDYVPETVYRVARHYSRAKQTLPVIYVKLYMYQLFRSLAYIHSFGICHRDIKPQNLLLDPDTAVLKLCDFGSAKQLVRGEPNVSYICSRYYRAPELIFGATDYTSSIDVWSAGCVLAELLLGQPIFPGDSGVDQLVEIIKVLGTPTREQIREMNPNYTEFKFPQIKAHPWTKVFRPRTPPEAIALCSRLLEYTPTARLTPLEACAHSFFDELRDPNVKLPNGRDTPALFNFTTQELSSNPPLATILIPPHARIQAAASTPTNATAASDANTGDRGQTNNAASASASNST

## O=C1NC(=O)C2=C1c1cn(c3ccccc13)CCOCCOCCn1cc2c2cccnc21
[1]
  IC50: 2.67 µM

## O=C1NC(=O)C2=C1c1cn(c3ccccc13)CCOCCOCCOCCn1cc2c2cccnc21 [INDOLYLYLMALEIMIDE 1]
[2]
  IC50: > 10 µM
CaM kinase II
  IC50: > 10 µM
[3]
  IC50: 4.43 µM
[4]
  IC50: 2.44 µM
[1]
  IC50: 1.34 µM
[5]
  IC50: 0.673 µM
[6]
  IC50: 0.046 µM
[7]
  IC50: > 10 µM
[8]
  IC50: 0.835 µM
[9]
  IC50: 3.56 µM

## CN1C(=O)C2=C(C1=O)c1cn(c3ncccc13)CCOCCOCCn1cc2c2ccccc21
[10]
  inhibition: 51%

## O=C1NC(=O)C2=C1c1cn(c3ncccc13)CCOCCOCCn1cc2c2cccnc21
[1]
  IC50: > 10 µM

## O=C1NC(=O)C2=C1c1cn(c3ccccc13)CCOCCOCCOCCOCCn1cc2c2ccccc21
[1]
  IC50: 3.3 µM

## O=C1NC(=O)C2=C1c1cn(c3ncccc13)CCOCCOCCOCCOCCOCCn1cc2c2cccnc21
[1]
  IC50: > 10 µM

## O=C1NC(=O)C2=C1c1cn(c3ccccc13)CCOCCOCCOCCOCCOCCn1cc2c2ccccc21
[1]
  IC50: 5.17 µM

## O=C1NC(=O)C2=C1c1cn(c3ccccc13)CCOCCOCCOCCn1cc2c2ccccc21 [INDOLYLYLMALEIMIDE 2]
[2]
  IC50: > 10 µM
[3]
  IC50: 1.25 µM
[4]
  IC50: 0.992 µM
[1]
  IC50: 1.2 µM
[5]
  IC50: 0.086 µM
[6]
  IC50: 0.006 µM
[7]
  IC50: > 10 µM
[8]
  IC50: 0.065 µM
[9]
  IC50: 1.45 µM

## O=C1NC(=O)C2=C1c1cn(c3ccccc13)CCOCCOCCn1cc2c2ccccc21
[1]
  IC50: 2.73 µM

## CN1C(=O)C2=C(C1=O)c1cn(c3ccccc13)CCOCCOCCOCCn1cc2c2ccccc21
[10]
  inhibition: 54%

Source: ChEMBL document CHEMBL1145082 (J Med Chem, 2003)
